Screens: PubChem BioAssay, several laboratories
The list is not random: actives were taken first. Their share in the collection is about 3%.
MEKK2 mut-MEK5: signal of MEK5 binding to mutant human MEKK2 PB1 domain; percent response, % at 10 µM; AID 1530; bead flow cytometry, Alexa488-MEK5 binding to MEKK2 mutant; 0.35% of 290,000 active; in the data active means percent response above about 24%, passing the limit was not always enough
MEKK3 PB1 HTS: MEKK3-MEK5 PB1 interaction, increase or decrease | bead-based flow cytometry, Alexa488-MEK5 binding to MEKK3; actives lie on both sides; 0 = blocked by unlabeled MEK5, 100 = vehicle | binding response (% of control), % at 10 µM | 1.4% of 290,000 active | AID 1529;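 active means binding response more than 3 SD above or below the average of its plate-row segment, actives on both sides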;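 further: Alexa488 bead fluorescence after subtracting the streptavidin-only scavenger bead signal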
UCH37 inh: blocks the human deubiquitinase UCH37; Q9Y5K5; purified proteasome/UCH37, Ub-AMC cleavage fluorescence; inhibition, % (test concentration not listed); 0.33% of 330,000 active;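 active means mean inhibition over replicate wells above about 20%, limit read from the data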;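 further: 0% = compound-free wells with enzyme and 100% = wells lacking proteasome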
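Material: human UCH37 enzyme supplied as purified proteasome complex / Amount: 0.15 nM proteasome as dispensed / Buffer or medium: pH 7.4 Tris-HCl (50 mM) with ovalbumin, ATP-MgCl2, DTT / Times: preincubation 30 min, reaction 25 min, room temperature / Technique: AMC fluorescence from Ub-AMC cleavage, excitation 355 nm, emission 460 nm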
Apaf-1 inh: blocks human Apaf-1 apoptosome activity | 0.71% of 330,000 active | reconstituted apoptosome caspase-3 activity, DEVD-Rh110 fluorescence | O14727 | AID 489030 | inhibition, % at 20 µM; active means inhibition of at least 40% at 20 µM;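 further: plate controls were DMSO wells for no effect and DEVD-CHO caspase inhibitor wells for full effect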
Target sequence (O14727 whole entry, looked up): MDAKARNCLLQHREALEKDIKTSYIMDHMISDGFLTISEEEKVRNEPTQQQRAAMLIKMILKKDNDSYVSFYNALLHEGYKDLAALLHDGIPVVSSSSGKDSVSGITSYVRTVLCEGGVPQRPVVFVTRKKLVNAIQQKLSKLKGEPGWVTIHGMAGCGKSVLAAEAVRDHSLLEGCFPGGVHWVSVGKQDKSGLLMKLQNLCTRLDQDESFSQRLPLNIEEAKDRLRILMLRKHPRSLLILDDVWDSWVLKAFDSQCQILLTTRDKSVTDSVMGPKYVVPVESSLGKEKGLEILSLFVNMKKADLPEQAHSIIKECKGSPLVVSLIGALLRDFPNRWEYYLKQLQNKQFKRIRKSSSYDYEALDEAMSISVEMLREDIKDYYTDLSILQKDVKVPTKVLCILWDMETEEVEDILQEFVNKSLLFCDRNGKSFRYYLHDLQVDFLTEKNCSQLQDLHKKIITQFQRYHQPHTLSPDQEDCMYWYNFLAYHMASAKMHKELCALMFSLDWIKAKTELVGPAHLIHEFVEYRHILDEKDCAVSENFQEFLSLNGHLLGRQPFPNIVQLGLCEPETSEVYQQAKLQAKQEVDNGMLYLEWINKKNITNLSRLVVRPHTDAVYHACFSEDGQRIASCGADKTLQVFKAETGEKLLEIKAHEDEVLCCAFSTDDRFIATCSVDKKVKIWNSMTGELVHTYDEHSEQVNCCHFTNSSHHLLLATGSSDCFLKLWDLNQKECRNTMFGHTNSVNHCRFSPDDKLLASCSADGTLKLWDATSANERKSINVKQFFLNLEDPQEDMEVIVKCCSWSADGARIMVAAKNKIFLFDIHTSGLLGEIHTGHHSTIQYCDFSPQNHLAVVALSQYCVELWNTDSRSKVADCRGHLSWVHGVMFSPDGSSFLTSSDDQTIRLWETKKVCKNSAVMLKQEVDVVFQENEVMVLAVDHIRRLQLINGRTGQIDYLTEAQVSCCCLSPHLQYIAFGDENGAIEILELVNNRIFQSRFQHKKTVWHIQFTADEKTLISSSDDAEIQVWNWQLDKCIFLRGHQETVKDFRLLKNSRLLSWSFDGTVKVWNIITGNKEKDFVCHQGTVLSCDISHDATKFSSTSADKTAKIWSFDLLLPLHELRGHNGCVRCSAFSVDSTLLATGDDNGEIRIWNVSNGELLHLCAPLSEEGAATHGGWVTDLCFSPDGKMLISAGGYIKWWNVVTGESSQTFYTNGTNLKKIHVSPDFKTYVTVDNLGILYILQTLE
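detection = Rh110 fluorescence intensity | test system = biochemical Apaf-1 apoptosome reconstitution | also added = cytochrome c and DEVD-Rh110 substrate | schedule = 30 min plus 50 min, RT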
MEKK2wt PB1 HTS: raises or lowers MEK5 binding to wildtype human MEKK2 PB1 domain; binding response (% of control), % at 10 µM; 1.1% of 290,000 active; AID 1531; Q9Y2U5; bead flow cytometry, Alexa488-MEK5 binding to MEKK2 WT; actives lie on both sides; in the data active means binding response below about 67% or above about 130%
UBC13 polyUb: blocks human UBC13 polyubiquitin chain formation; P61088; TR-FRET; inhibition, % at 20 µM; 0.47% of 330,000 active; in the data active means inhibition above about 45%, passing the limit was not always enough
MEKK2wt confirm: raises or lowers MEK5 binding to wildtype human MEKK2, retest; shares compounds with MEKK3 PB1 HTS; bead flow cytometry, Alexa488-MEK5 binding to MEKK2 WT; actives lie on both sides; binding response (% of control), % at 10 µM; 2.4% of 5,900 active; in the data active means binding response below about 16% or above about 210%; inactive means in between
MEKK2mut confirm: signal of MEK5 binding to mutant human MEKK2, retest | 2% of 5,900 active | shares compounds with MEKK3 PB1 HTS | bead flow cytometry, Alexa488-MEK5 binding to MEKK2 mutant | percent response, % at 10 µM; in the data active means percent response mostly above about 71%, no sharp cut-off; inactive means mostly below about 38%;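 further: higher means compound restores mutant binding toward wildtype level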
MEKK3-MEK5 inh: MEKK3-MEK5 PB1 inhibition, single concentration confirmation. 1.8% of 5,900 active. bead flow cytometry, Alexa488-MEK5 binding to MEKK3; active compounds read low. shares compounds with MEKK3 PB1 HTS. binding response (% of control), % at 10 µM;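 active means binding response below 72% of control, or above a set upper limit, though filed actives all read lower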;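 further: 100% = DMSO only wells and 0% = binding blocked by excess unlabeled MEK5; lower values mean stronger disruption of MEK5 binding to MEKK3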
Active calls of the source: *; . = not tested or not shown; [ ] = another dose, or the depositor's remark.

SMILES	MEKK2 mut-MEK5	MEKK3 PB1 HTS	UCH37 inh	Apaf-1 inh	MEKK2wt PB1 HTS	UBC13 polyUb	MEKK2wt confirm	MEKK2mut confirm	MEKK3-MEK5 inh
CCC1CCCCN1C(=O)CSC1=NN2CCCC(=O)N=C2S1 (centres undefined)	27	132*	2	-20	124	1	83	-10	83
CCN(CC(=O)Nc1ccc(OC)cc1)C(=O)Cc1ccsc1	.	.	2	-6	.	-2	.	.	.
O=C1CCc2ccccc2N1	1	99	1	-30	100	10	.	.	.
CCOC(=O)/C(=N/Nc1ccccc1)Sc1nnnn1-c1ccc(C)cc1	4	129*	.	4	105	-2	100	-2	97
CCOC(=O)c1ccc(-n2c(C)nc3c(cnn3-c3ccccc3Cl)c2=O)cc1	5	124*	-1	9	117	-5	96	-7	103
Cc1ccccc1C=NNc1ccnc2cc(Cl)ccc12	.	.	-10	.	.	.	.	.	.
CCCCN(CC)CCCNC(=S)Nc1ccc2nc(N3CCN(C)CC3)cc(C)c2c1	15	97	-7	-5	142*	18	142	21	108
Cc1noc(/C=C/c2ccc(-c3ccccc3Cl)o2)c1[N+](=O)[O-]	92*	102	-4	22	117	-86	55	-18	54*
CC12CCC(C(=O)NC3CCCC3)(CC1=O)C2(C)C (centres undefined)	5	107	2	-9	111	1	.	.	.
O=C(CSc1ncc(-c2ccc(F)cc2)n1Cc1ccco1)Nc1nccs1	1	98	2	35	97	-4	.	.	.
Cc1nc2c(C)cccn2c1C(=O)N/N=C/c1ccccc1[N+](=O)[O-]	7	104	.	2	101	-8	.	.	.
O=C(O)CCN1C(=O)C2C3CC(C2C1=O)C1C(c2ccccc2)c2sc(=O)n(-c4ccccc4)c2SC31 (centres undefined)	0	129*	2	3	112	-12	99	3	99
O=C(CN1C(=O)NC2(CCCC2)C1=O)OCCOc1cccc(Cl)c1	.	.	4	7	.	-11	.	.	.
Cn1ncc2c(Nc3ccc4ccccc4c3)ncnc21	-29	14*[inhibitor]	-3	11	19*[inhibitor]	-4	102	-3	100
Nc1nc2nc[nH]c2c(=O)[nH]1	.	.	1	-3	.	7	.	.	.
CC1(C)CC(NC(=S)Nc2ccc(S(N)(=O)=O)cc2)CC(C)(C)N1	1	134*	5	3	121	6	110	6	101
COc1ccc(S(=O)(=O)N(C)CC(=O)Nc2ccccc2SC)cc1Cl	-8	82*[inhibitor]	3	15	89	13	102	3	107
NNC(=O)C1CC1c1ccccc1 (centres undefined)	7	99	3	0	98	-7	.	.	.
CC(=O)Nc1ccc(S(=O)(=O)N(Cc2ccccc2)C(C)C)cc1	-18	1.0*[inhibitor]	4	13	1.0*[inhibitor]	-8	92	-7	99
C=CCn1c(=O)/c(=C2/Sc3ccccc3N2CC)s/c1=C1/C(=O)NN=C1C	-10	76	.	4	57*[inhibitor]	-91	104	1	104
O=C(O)CCC(=O)N1CCc2cc(S(=O)(=O)Nc3ccc4c(c3)OCCO4)ccc21	1	98	2	-6	95	6	.	.	.
CSCCC(NC(N)=O)C(=O)Nc1cccc(S(=O)(=O)N2CCOCC2)c1 (centres undefined)	-9	72*[inhibitor]	2	-3	83	-8	98	0	102
COc1ccc(C2/C(=C(\O)c3ccc4c(c3)OCCO4)C(=O)C(=O)N2CCCn2ccnc2)cc1 (centres undefined)	-2	94	13	27	95	-27	.	.	.
Cc1ccc(NC(=O)C(=O)NCCOc2ccc(Cl)cc2)c(C)c1	0	128*	-3	-7	106	3	98	-1	102
COC(=O)C1(C)Nc2ccccc2C(=O)N1c1ccccc1C (centres undefined)	-4	86	-166	6	87	23	.	.	.
SMILES	MEKK2 mut-MEK5	MEKK3 PB1 HTS	UCH37 inh	Apaf-1 inh	MEKK2wt PB1 HTS	UBC13 polyUb	MEKK2wt confirm	MEKK2mut confirm	MEKK3-MEK5 inh
CCN(CC)CC(=O)Nc1ccc(C)cc1Br	3	99	7	3	99	-2	.	.	.
CC(C)(CCl)C(=O)Nc1ccc(C(F)(F)F)cc1	-12	101	0	5	92	4	.	.	.
O=C(CCCN1C(=O)c2ccccc2C1=O)NCc1ccc(F)cc1	33*	115	4	-3	117	-2	91	-7	90
CCC1=Nc2cc(C(=O)NCCCN3CCOCC3)ccc2Sc2ccccc21	2	98	0	1	103	4	.	.	.
CCOC(=O)c1[nH]c(C)c(C(=O)NCc2ccccn2)c1C	-5	94	0	1	94	-6	.	.	.
O=C1C(Cl)=C(Nc2ccccc2)C(=O)c2ccccc21	0	98	6	.	97	.	.	.	.
CCOC(=O)c1c(NC(=O)Cn2cnc([N+](=O)[O-])n2)sc2c1CCCC2	4	130*	0	40	103	25	99	3	103
CCN(C(=O)CN1CCN(c2ccccc2OC)CC1)c1c(N)n(Cc2ccccc2)c(=O)[nH]c1=O	0	100	-2	-7	104	2	.	.	.
CCCOc1ccc(-c2nn(-c3ccccc3)cc2/C=C2\SC(N)=NC2=O)cc1C	-2	129*	-64	0	96	-1	94	-1	104
CCc1nnc(NC(=O)Cc2c[nH]c3ccccc23)s1	7	138*	0	6	121	-4	103	5	107
CN(C)C(=O)c1ccc(Oc2ccc(C(=O)N(C)C)cc2)cc1	-14	66*[inhibitor]	-2	-14	75	9	100	-1	100
CCOC(=O)N1CCC(NC(=O)c2cc(C(=O)Nc3ccc(S(=O)(=O)N4CCOCC4)cc3)ccc2CO)CC1	-3	102	.	-1	100	-2	.	.	.
CSc1nc(Cl)cc(=O)[nH]1	14	91	3	1	94	1	.	.	.
N#Cc1cnc(Nc2ccc(F)cc2)nc1N	-17	91	6	-8	100	-2	.	.	.
O=C(Nc1ccc(N2CCOCC2)cc1)c1ccc2nc(-c3ccco3)c(-c3ccco3)nc2c1	1	96	10	15	100	-14	.	.	.
Cc1nnc(NCc2n[nH]c(=O)c3ccccc23)c2ccccc12	-6	31*[inhibitor]	1	-15	41*[inhibitor]	11	95	-2	93
